{
  "source": "ChEMBL document CHEMBL4373685",
  "about": "“High affinity rigidified AT2 receptor ligands with indane scaffolds” (Medchemcomm, 2019)",
  "key": {"[1]": {"tested_on": "NG108-15", "test": "Agonist activity at AT2 receptor in mouse/rat NG108-15 cells assessed as neurite growth at 10 nM after 3 days by phase contrast microscopic analysis", "type": "cell-based", "method_in_brief": "(§1)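 NG108-15 neuroblastoma x glioma cells, passages 18–25, in DMEM with 10% FBS and HAT at 37 °C, 7% CO2. Seeded at 3.6 × 10^4 cells per 35 mm dish. Dosed once daily for 3 days starting 24 h after plating; where used, 10 μM PD 123319 was added 30 min before compound. On day 4, phase-contrast micrographs were taken. Cells with a neurite longer than the cell body were scored as % of at least 400 cells. Three independent experiments in duplicate, two-way ANOVA.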"}, "[2]": {"tested_on": "NG108-15", "test": "Agonist activity at AT2 receptor in mouse/rat NG108-15 cells assessed as neurite growth at 10 nM after 3 days in presence of PD123319 by phase contrast microscopic analysis", "type": "cell-based", "method_in_brief": "as §1"}, "[3]": {"test": "Displacement of [125I]-Ang2 from AT2 receptor in porcine uterine myometrial membranes after 1.5 hrs by gamma scintillation gamma scintillation counting analysis", "design": "species or system Sus scrofa", "method_in_brief": "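Pig uterine myometrial membranes (10 mg original tissue per tube) with 1 μM losartan to block AT1. Incubated 25 °C for 1.5 h, then filtered and counted by γ-counter. Nonspecific binding with 1 μM Ang II.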"}, "[4]": {"tested_on": "NG108-15", "test": "Antagonist activity at AT2 receptor in mouse/rat NG108-15 cells assessed as inhibition of angiotensin-2 induced neurite growth at 10 nM after 3 days in presence of angiotensin-2 by phase contrast microscopic analysis", "type": "cell-based", "method_in_brief": "(§2)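 NG108-15 cells seeded at 3.6 × 10^4 per 35 mm dish. Compound given once daily for 3 days, starting 24 h after plating, 30 min before 100 nM Ang II. On day 4, phase-contrast micrographs were taken. Cells bearing a neurite longer than the cell body were counted as % of at least 400 cells. Three independent experiments in duplicate, two-way ANOVA.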"}, "[5]": {"tested_on": "NG108-15", "test": "Antagonist activity at AT2 receptor in mouse/rat NG108-15 cells assessed as inhibition of angiotensin-2 induced neurite growth at 100 nM after 3 days in presence of angiotensin-2 by phase contrast microscopic analysis", "type": "cell-based", "method_in_brief": "as §2"}},
  "note": "Calls of active or inactive are those of the source. The calls are words filed in the database; no cut-off is given here.",
  "data": [
    {"smiles": "CCCCOC(=O)NS(=O)(=O)c1cc2c(cc1-c1ccc(Cn3ccnc3)cc1)CCC2C(C)C", "note": "(single isomer, unassigned; (+)) [listing 1 of 2 here]", "values": [
      {"measurement": "Activity", "setting": "[1]", "value": "Active"},
      {"measurement": "Activity", "setting": "[2]", "value": "inactive"}
    ]},
    {"smiles": "CCCCOC(=O)NS(=O)(=O)c1cc2c(cc1-c1cccc(Cn3ccnc3)c1)CCC2C(C)C", "note": "(single isomer, unassigned; (-)) [listing 1 of 2 here]", "values": [
      {"measurement": "Ki", "setting": "[3]", "value": 7, "unit": "nM"}
    ]},
    {"smiles": "CCCCOC(=O)NS(=O)(=O)c1ccc2c(c1-c1ccc(Cn3ccnc3)cc1)CCC2C(C)C", "note": "(single isomer, unassigned; (+)) [listing 1 of 2 here]", "values": [
      {"measurement": "inhibition", "setting": "[4]", "value": "Active"},
      {"measurement": "inhibition", "setting": "[5]", "value": "Active"}
    ]},
    {"smiles": "CCCCOC(=O)NS(=O)(=O)c1cc2c(cc1-c1cccc(Cn3ccnc3)c1)CCC2C(C)C", "note": "(single isomer, unassigned; (+)) [listing 1 of 2 here]", "values": [
      {"measurement": "inhibition", "setting": "[4]", "value": "Active"},
      {"measurement": "inhibition", "setting": "[5]", "value": "Active"}
    ]},
    {"smiles": "CCCCOC(=O)NS(=O)(=O)c1ccc2c(c1-c1cccc(Cn3ccnc3)c1)CCC2C(C)C", "note": "(single isomer, unassigned; (-)) [listing 1 of 2 here]", "values": [
      {"measurement": "Ki", "setting": "[3]", "value": 223, "unit": "nM"}
    ]},
    {"smiles": "CCCCOC(=O)NS(=O)(=O)c1ccc2c(c1-c1cccc(Cn3ccnc3)c1)CCC2C(C)C", "note": "(stereo in doubt; 8b) [listing 1 of 2 here]", "values": [
      {"measurement": "inhibition", "setting": "[4]", "value": "Active"},
      {"measurement": "inhibition", "setting": "[5]", "value": "Active"}
    ]},
    {"smiles": "CCCCOC(=O)NS(=O)(=O)c1cc2c(cc1-c1cccc(Cn3ccnc3)c1)CCC2C(C)C", "note": "(single isomer, unassigned; (-)) [listing 2 of 2 here]", "values": [
      {"measurement": "Activity", "setting": "[1]", "value": "Active"},
      {"measurement": "Activity", "setting": "[2]", "value": "inactive"}
    ]},
    {"smiles": "CCCCOC(=O)NS(=O)(=O)c1ccc2c(c1-c1ccc(Cn3ccnc3)cc1)CCC2C(C)C", "note": "(single isomer, unassigned; (+)) [listing 2 of 2 here]", "values": [
      {"measurement": "Ki", "setting": "[3]", "value": 2.8, "unit": "nM"}
    ]},
    {"smiles": "CCCCOC(=O)NS(=O)(=O)c1ccc2c(c1-c1ccc(Cn3ccnc3)cc1)CCC2C(C)C", "note": "(single isomer, unassigned; (-)) [listing 1 of 2 here]", "values": [
      {"measurement": "Ki", "setting": "[3]", "value": 127, "unit": "nM"}
    ]},
    {"smiles": "CCCCOC(=O)NS(=O)(=O)c1cc2c(cc1-c1cccc(Cn3ccnc3)c1)CCC2C(C)C", "note": "(single isomer, unassigned; (+)) [listing 2 of 2 here]", "values": [
      {"measurement": "Ki", "setting": "[3]", "value": 3.2, "unit": "nM"}
    ]},
    {"smiles": "CCCCOC(=O)NS(=O)(=O)c1ccc2c(c1-c1cccc(Cn3ccnc3)c1)CCC2C(C)C", "note": "(single isomer, unassigned; (-)) [listing 2 of 2 here]", "values": [
      {"measurement": "inhibition", "setting": "[4]", "value": "Active"},
      {"measurement": "inhibition", "setting": "[5]", "value": "Active"}
    ]},
    {"smiles": "CCCCOC(=O)NS(=O)(=O)c1cc2c(cc1-c1ccc(Cn3ccnc3)cc1)CCC2C(C)C", "note": "(single isomer, unassigned; (-)) [listing 1 of 2 here]", "values": [
      {"measurement": "Activity", "setting": "[1]", "value": "Active"},
      {"measurement": "Activity", "setting": "[2]", "value": "inactive"}
    ]},
    {"smiles": "CCCCOC(=O)NS(=O)(=O)c1ccc2c(c1-c1cccc(Cn3ccnc3)c1)CCC2C(C)C", "note": "(stereo in doubt; 8b) [listing 2 of 2 here]", "values": [
      {"measurement": "Ki", "setting": "[3]", "value": 53.5, "unit": "nM"}
    ]},
    {"smiles": "CCCCOC(=O)NS(=O)(=O)c1cc2c(cc1-c1ccc(Cn3ccnc3)cc1)CCC2C(C)C", "note": "(single isomer, unassigned; (+)) [listing 2 of 2 here]", "values": [
      {"measurement": "Ki", "setting": "[3]", "value": 2.2, "unit": "nM"}
    ]},
    {"smiles": "CCCCOC(=O)NS(=O)(=O)c1ccc2c(c1-c1ccc(Cn3ccnc3)cc1)CCC2C(C)C", "note": "(single isomer, unassigned; (-)) [listing 2 of 2 here]", "values": [
      {"measurement": "Activity", "setting": "[1]", "value": "Active"},
      {"measurement": "Activity", "setting": "[2]", "value": "inactive"}
    ]},
    {"smiles": "CCCCOC(=O)NS(=O)(=O)c1cc2c(cc1-c1ccc(Cn3ccnc3)cc1)CCC2C(C)C", "note": "(single isomer, unassigned; (-)) [listing 2 of 2 here]", "values": [
      {"measurement": "Ki", "setting": "[3]", "value": 5.9, "unit": "nM"}
    ]}
  ]
}
